From ChEMBL document CHEMBL1144451, “Polyamine-vectored iron chelators: the role of charge” (J Med Chem, 2005)
pIC50, pKi: −log10 of the molar value.

How the values were obtained:
L1210 [1] = assay: Intracellular concentration was determined in murine L1210 cells after treatment with 100 uM compound for 4 hrs; assay type: functional, cell-based; details: Mus musculus
Outline: (§1)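 Murine leukemia L1210 cells exposed to the compound, 48 h unless another time is indicated. Intracellular level measured as pmol/10^6 cells. Converted to concentration using about 1 µL volume per 10^6 untreated cells.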

L1210 [2] = assay: Intracellular concentration was determined in murine L1210 cells after treatment with 100 uM compound for 48 hrs; assay type: functional, cell-based; details: Mus musculus; outline: as §1
[3] = Iron clearing efficiency in bile of rodents following a subcutaneous dosage of 300 umol/kg; assay type: functional
Outline: (§2)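 Bile-duct-cannulated rats given a subcutaneous dose of 300 µmol/kg, equivalent in iron-binding capacity to 450 µmol/kg of the 3:1 ligands. Chelator-induced iron excretion measured in both bile and urine. Bile collected as multiple samples to follow excretion kinetics.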

[4] = Iron clearing efficiency in urine of rodents following a subcutaneous dosage of 300 umol/kg; assay type: functional; outline: as §2
[5] = Iron clearing efficiency in bile-duct-cannulated rodents following a subcutaneous dosage of 300 umol/kg; assay type: functional; outline: as §2
L1210 [6] = assay: Ability to compete with [3H]SPD for the polyamine transport apparatus in L1210 cells; assay type: functional, cell-based, Mus musculus
L1210 [7] = assay: Inhibitory concentration against growth of murine L1210 cells at 48 hours; assay type: functional, cell-based; details: Mus musculus, L1210, 48 h
Outline: (§3)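 Proliferation of murine leukemia L1210 cells measured after 48 h or 96 h exposure. IC50 reported as the mean of at least two experiments. Variation from the mean was typically 10–25% for the 96-h values.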

L1210 [8] = assay: Inhibitory concentration against growth of murine L1210 cells at 96 hours; assay type: functional, cell-based; details: Mus musculus, L1210, 96 h; outline: as §3
L1210 [9] = assay: Ratio of intracellular concentration to that of treatment concentration in L1210 cells; assay type: functional, Mus musculus
L1210 [10] = assay: Intracellular concentration was determined in murine L1210 cells after treatment with 100 uM compound for 48 h; assay type: functional, cell-based; details: Mus musculus; outline: as §1
L1210 [11] = assay: Intracellular concentration was determined in murine L1210 cells after treatment with 0.2 uM compound for 48 h; assay type: functional, cell-based; details: Mus musculus; outline: as §1
[12] = Iron clearing efficiency in bile of rodents following a subcutaneous dosage of 450 umol/kg; assay type: ADME; details: rodentia, in vivo, sc
Outline: (§4)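 Bile-duct-cannulated rat model. Drug given sc at 450 µmol/kg, set for equivalent iron-binding capacity. Chelator-promoted iron excretion measured in both bile and urine. Multiple bile samples collected, so the kinetics of iron excretion could be followed.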

[13] = Iron clearing efficiency in urine of rodents following a subcutaneous dosage of 450 umol/kg; assay type: ADME; details: rodentia, in vivo, sc; outline: as §4
[14] = Iron clearing efficiency in bile-duct-cannulated rodents following a subcutaneous dosage of 450 umol/kg; assay type: ADME; details: rodentia, in vivo, sc; outline: as §4
[15] = Iron clearing efficiency in bile-duct-cannulated rodents following a subcutaneous dosage of 450 umol/kg (iron excretion delayed until ~18 hours after administration); assay type: functional
L1210 [16] = assay: Intracellular concentration was determined in murine L1210 cells after treatment with 30 uM compound for 48 h; assay type: functional, cell-based; details: Mus musculus; outline: as §1
L1210 [17] = assay: Intracellular concentration was determined in murine L1210 cells after treatment with 50 uM compound for 48 h; assay type: functional, cell-based; details: Mus musculus
Outline: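 Murine leukemia L1210 cells exposed to compound for 48 h unless otherwise indicated. Intracellular concentration expressed as pmol/10^6 cells; 10^6 untreated cells taken as about 1 µL volume. Mean of at least two or three experiments, variation typically less than 10%.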

Row | SMILES | Concentration (pmol/10E6 cells) (L1210 [1]) | Concentration (pmol/10E6 cells) (L1210 [2]) | Efficiency [3] [%] | Efficiency [4] [%] | Efficiency [5] [%] | pKi (L1210 [6]) | pIC50 (L1210 [7]) | pIC50 (L1210 [8]) | Ratio (L1210 [9]) | Concentration (pmol/10E6 cells) (L1210 [10]) | Concentration (pmol/10E6 cells) (L1210 [11]) | Efficiency [12] [%] | Efficiency [13] [%] | Efficiency [14] [%] | Efficiency [15] [%] | Concentration (pmol/10E6 cells) (L1210 [16]) | Concentration (pmol/10E6 cells) (L1210 [17])
1 | CCOC(=O)[C@@]1(C)CSC(c2ccc(OCCCCNCCCNCCCN)cc2O)=N1 | 2980 | 947 | 97 | 3 | 13.6 | 5.24 | 5.82 | 5.82 | – | – | – | – | – | – | – | – | –
2 | COC(=O)c1ccc(C(=O)NCCCNCCCCNCCCN)cc1 | – | 430 | – | – | – | 5.51 | < 4.00 | < 4.00 | 4.3 | – | – | – | – | – | – | – | –
3 | NCCCNCCCCNCCCNC(=O)c1ccc(C(=O)O)cc1 | – | – | – | – | – | 4.57 | < 4.00 | < 4.00 | <0.7 | < 70 | – | – | – | – | – | – | –
4 | Cc1c(O)c(=O)ccn1CCCNCCCCNCCCN | – | – | – | – | – | 5.43 | 6.70 | – | 1950 | – | 390 | 53 | 47 | 1.8 | <0.5 | – | –
5 | FC(F)(F)CNCCCNCCCCNCCCNCC(F)(F)F | – | – | – | – | – | – | – | < 4.00 | <0.2 | < 20 | – | – | – | – | – | – | –
6 | CCNCCCNCCCCNCCCNCC [BIS(ETHYL)SPERMINE] | – | – | – | – | – | – | – | – | 13.3 | – | – | – | – | – | – | 400 | –
7 | C[C@]1(C(=O)O)CSC(c2ccc(O)cc2O)=N1 [DEFERITRIN] | – | – | 93 | 7 | 1.1 | < 3.30 | 4.72 | 4.70 | <0.5 | < 50 | – | – | – | – | – | – | –
8 | C[C@]1(C(=O)O)CSC(c2ccc(OCCCCNCCCNCCCN)cc2O)=N1 | 71 | – | 99 | 1 | 9.2 | 4.14 | 4.40 | 4.40 | 0.7 | – | – | – | – | – | – | – | –
9 | Cc1c(O)c(=O)ccn1C [DEFERIPRONE] | – | – | – | – | – | < 3.30 | 4.34 | 4.26 | 0.02 | – | – | 74 | 26 | 2.2 | – | – | 1
